Results published in ChEMBL document CHEMBL1151787, “Salicylanilides: selective inhibitors of interleukin-12p40 production” (Bioorg Med Chem, 2008).
Calls of active or inactive are those of the source. The rule behind the calls is not given here.

Experiments:
Mus musculus = species on record: Mus musculus; experiment: Inhibition of CD40L, IFN-gamma and IL18 mixture-induced IL12p40 production in mouse DC-B cells at 10 uM after 18 to 24 hrs by fluorescence immunoassay; assay type: functional, cell-based
[1] = Inhibition of CD40L, IFN-gamma and IL18 mixture-induced IL6 production in mouse DC-B cells after 18 to 24 hrs by fluorescence immunoassay; assay type: functional, cell-based
Outline: (§1)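 DC-B cells grown in GM-CSF (20 ng/mL) medium and passaged every 48 h. Cells were mixed with compound in low-serum assay medium (0.4% DMSO) and stimulated with murine CD40L 2 ng/mL, IL-18 40 ng/mL and IFN-gamma 20 ng/mL (final). Incubation was 18–24 h at 37 °C, 5% CO2. Supernatant IL-12p40 or IL-6 was measured by europium sandwich immunoassay (biotinylated detection antibody, Eu-streptavidin, 615 nm). Ten concentrations were tested, in triplicate, and results were expressed as percent of control versus concentration.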

[2] = Cytotoxicity against CD40L, IFN-gamma and IL18 mixture-stimulated mouse DC-B cells at <100 nM after 18 hrs by CellTiter-Glo assay; assay type: cell-based
Outline: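 Murine dendritic cell line DC-B treated with test compound, then stimulated as in the cytokine assay (mouse CD40L, IL-18, IFN-gamma) and incubated 18 h. CellTiter-Glo reagent added in volume equal to the culture. Plates shaken 2 min to lyse cells, then left 10 min without shaking. Luminescence read on a microplate reader.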

[3] = Inhibition of CD40L, IFN-gamma and IL18 mixture-induced IL12p40 production in mouse DC-B cells after 18 to 24 hrs by fluorescence immunoassay; assay type: functional, cell-based; outline: as §1

| IC50 [1] [nM] | IC50 [3] [nM] | SMILES | Activity (Mus musculus) | Activity [2] |
| --- | --- | --- | --- | --- |
| > 10000 | > 10000 | O=C(Nc1cc(Cl)cc(Cl)c1)c1ccccc1OCc1ccccc1 | inactive | Non-toxic |
| > 10000 | 45 | O=C(Nc1cc(Cl)c(Cl)cc1Cl)c1ccccc1O |  | Non-toxic |
| 740 | 120 | O=C(Nc1cc(C(F)(F)F)cc(C(F)(F)F)c1)c1ccccc1O |  | Non-toxic |
| 640 | 74 | O=C(Nc1cc(Cl)c(Cl)cc1Cl)c1cc(Br)ccc1O |  | Non-toxic |
| > 10000 | 13 | O=C(Nc1cc(Cl)cc(Cl)c1)c1ccccc1O |  | Non-toxic |
| 1700 | 2700 | Oc1ccc(Br)cc1CNc1cc(Cl)cc(Cl)c1 |  | Non-toxic |
| > 10000 | > 10000 | Cc1cc(C)cc(NC(=O)c2ccccc2O)c1 |  | Non-toxic |
| 1800 | 200 | O=C(Nc1cc(C(F)(F)F)ccc1Cl)c1ccccc1O |  | Non-toxic |
| > 10000 | > 10000 | CN(C(=O)c1ccccc1O)c1cc(Cl)cc(Cl)c1 |  | Non-toxic |
| 350 | 280 | O=c1oc2cc(Cl)ccc2c(=O)n1-c1cc(C(F)(F)F)cc(C(F)(F)F)c1 |  | Non-toxic |
| 300 | 13 | O=C(Nc1cc(Cl)cc(Cl)c1)c1cc(Br)ccc1O |  | Non-toxic |
| > 10000 | > 10000 | O=C(O)CN(C(=O)c1ccccc1O)c1cc(Cl)cc(Cl)c1 |  | Non-toxic |
| > 10000 | 5100 | O=C(Nc1cccc(Cl)c1)c1ccccc1O |  | Non-toxic |
| > 10000 | > 10000 | O=C(Nc1ccc(O)cc1)c1ccccc1O [OSALMID] |  | Non-toxic |
| 170 | 410 | O=C(Nc1cc(Cl)cc(Cl)c1)c1cc([N+](=O)[O-])ccc1O |  | Non-toxic |
| 220 | 240 | O=C(Nc1cc(Cl)cc(Cl)c1)c1ccccc1NS(=O)(=O)c1ccc(Cl)c([N+](=O)[O-])c1 |  | Non-toxic |
| > 10000 | > 10000 | O=C(Nc1ccccn1)c1ccccc1O |  | Non-toxic |
| > 10000 | > 10000 | O=C1c2cccc(O)c2C(=O)N1c1cc(Cl)cc(Cl)c1 |  | Non-toxic |
| 130 | 130 | O=C(Nc1ccc(Cl)c(Cl)c1)c1cc(Cl)ccc1O |  | Non-toxic |
| 250 | 320 | O=C(Nc1cc(Cl)cc(Cl)c1)c1ccc([N+](=O)[O-])cc1O |  | Non-toxic |
